Test results from ChEMBL document CHEMBL2375304, “Synthesis and anticancer activity of novel 2-pyridyl hexahyrocyclooctathieno[2,3-d]pyrimidine derivatives” (2013).

Assays:
Assay type in all cases: functional
KM12 = assay: Growth inhibition of human KM12 cells at 10^-5 M after 48 hrs by Sulforhodamine B assay relative to control; details: KM12, 48 h, read-out: GI
Outline: (§1)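 Single-dose screen at 10⁻⁵ M. Cells are preincubated 24 h at 37 °C in 5% CO2, then exposed to the compound, diluted from a DMSO stock into medium with gentamicin, for 48 h. Adherent cells are fixed with cold TCA (final 10%) and suspension cells with TCA (final 16%). Cells are stained with 0.4% SRB in 1% acetic acid and bound dye is read at 515 nm. Percent growth inhibition is taken against control wells and time-zero plates.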

CCRF-CEM = assay: Growth inhibition of human CCRF-CEM cells at 10^-5 M after 48 hrs by Sulforhodamine B assay relative to control; details: read-out: GI; outline: as §1
786-0 = assay: Growth inhibition of human 786-0 cells at 10^-5 M after 48 hrs by Sulforhodamine B assay relative to control; details: 786-0, 48 h, read-out: GI; outline: as §1
HCT-116 [1] = assay: Growth inhibition of human HCT116 cells at 10^-5 M after 48 hrs by Sulforhodamine B assay relative to control; details: HCT-116, 48 h, read-out: GI; outline: as §1
[2] = Growth inhibition of human HCC2998 cells at 10^-5 M after 48 hrs by Sulforhodamine B assay relative to control; details: HCC 2998, 48 h, read-out: GI; outline: as §1
CAKI-1 = assay: Growth inhibition of human CAKI-1 cells at 10^-5 M after 48 hrs by Sulforhodamine B assay relative to control; details: CAKI-1, 48 h, read-out: GI; outline: as §1
SR [3] = assay: Growth inhibition of human SR cells at 10^-5 M after 48 hrs by Sulforhodamine B assay relative to control; details: read-out: GI
Outline: (§2)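 Single-dose primary screen at 10⁻⁵ M across 49 lines. Cells were plated 24 h beforehand, with a TCA-fixed time-zero plate, then exposed 48 h at 37 °C, 5% CO2. Cells were fixed with cold TCA, stained with SRB and read at 515 nm. Percent growth was calculated against time-zero and untreated-control absorbances.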

HOP-92 = assay: Growth inhibition of human HOP92 cells at 10^-5 M after 48 hrs by Sulforhodamine B assay relative to control; details: HOP-92, 48 h, read-out: GI; outline: as §1
RXF 393 = assay: Growth inhibition of human RXF393 cells at 10^-5 M after 48 hrs by Sulforhodamine B assay relative to control; details: RXF 393, 48 h, read-out: GI; outline: as §2
OVCAR-4 = assay: Growth inhibition of human OVCAR4 cells after 48 hrs by Sulforhodamine B assay; details: OVCAR-4, 48 h
Outline: (§3)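 Cells were preincubated 24 h at 37 °C, 5% CO2, and a time-zero plate was TCA-fixed. Five concentrations were made by serial dilution from a DMSO stock (400-fold the top concentration) and incubated 48 h. Adherent cells were fixed with 10% final TCA and suspension cells with 16%. Plates were stained with 0.4% SRB and read at 515 nm. GI50 is the concentration giving 50% reduction in net protein increase versus control.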

Malme-3M = assay: Growth inhibition of human MALME-3M cells after 48 hrs by Sulforhodamine B assay
Outline: (§4)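 Five-concentration SRB assay using 10-fold or ½-log serial dilutions from a DMSO stock. Exposure is 48 h at 37 °C in 5% CO2 after 24 h preincubation. TCA fixation is followed by SRB staining and a reading at 515 nm. Percentage growth is computed from time-zero, control and treated absorbances. GI50 is the concentration where [(Ti−Tz)/(C−Tz)]×100 = 50, read from the plot against log concentration.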

MOLT-4 = assay: Growth inhibition of human MOLT4 cells after 48 hrs by Sulforhodamine B assay; details: MOLT-4, 48 h; outline: as §3
SF-295 = assay: Growth inhibition of human SF295 cells after 48 hrs by Sulforhodamine B assay; details: SF-295, 48 h; outline: as §3
SN12C = assay: Growth inhibition of human SN12C cells after 48 hrs by Sulforhodamine B assay; outline: as §3
T47D = assay: Growth inhibition of human T47D cells after 48 hrs by Sulforhodamine B assay; outline: as §3
SW-620 = assay: Growth inhibition of human SW620 cells after 48 hrs by Sulforhodamine B assay; details: SW-620, 48 h; outline: as §3
[4] = Growth inhibition of human NCI-ADR-RES cells after 48 hrs by Sulforhodamine B assay; outline: as §3
HCT-116 [5] = assay: Growth inhibition of human HCT116 cells after 48 hrs by Sulforhodamine B assay; details: HCT-116, 48 h; outline: as §4
SK-OV-3 = assay: Growth inhibition of human SKOV3 cells after 48 hrs by Sulforhodamine B assay; details: SK-OV-3, 48 h; outline: as §3
BT-549 = assay: Growth inhibition of human BT549 cells after 48 hrs by Sulforhodamine B assay; details: BT-549, 48 h; outline: as §4
SNB-19 = assay: Growth inhibition of human SNB19 cells after 48 hrs by Sulforhodamine B assay; details: SNB-19, 48 h; outline: as §3
MDA-MB-435 = assay: Growth inhibition of human MDA-MB-435 cells after 48 hrs by Sulforhodamine B assay; details: MDA-MB-435, 48 h; outline: as §4
PC-3 = assay: Growth inhibition of human PC3 cells after 48 hrs by Sulforhodamine B assay; details: PC-3, 48 h; outline: as §3
SR [6] = assay: Growth inhibition of human SR cells after 48 hrs by Sulforhodamine B assay; outline: as §3
U-251 = assay: Growth inhibition of human U251 cells after 48 hrs by Sulforhodamine B assay; details: U-251, 48 h
Outline: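 Five-concentration stage in the […]-cell-line panel, using 10-fold or ½-log serial dilutions made from a DMSO stock (400-fold). Cells were preincubated 24 h at 37 °C, then drug-exposed 48 h. A time-zero plate was fixed with TCA at dosing, adherent cells were fixed with cold TCA (10% final), and protein was stained with SRB, absorbance 515 nm. GI50 was where [(Ti−Tz)/(C−Tz)]×100 = 50, from the percent growth vs log concentration plot, expressed as log10 GI50.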

| Compound | inhibition of growth at 10 µM (KM12) [%] | inhibition of growth at 10 µM (CCRF-CEM) [%] | inhibition of growth at 10 µM (786-0) [%] | inhibition of growth at 10 µM (HCT-116 [1]) [%] | inhibition of growth at 10 µM [2] [%] | inhibition of growth at 10 µM (CAKI-1) [%] | inhibition of growth at 10 µM (SR [3]) [%] | GI50 (OVCAR-4) [µM] | GI50 (MOLT-4) [µM] | GI50 (SN12C) [µM] | GI50 (T47D) [µM] | GI50 (SW-620) [µM] | GI50 [4] [µM] | GI50 (HCT-116 [5]) [µM] | GI50 (SK-OV-3) [µM] | GI50 (BT-549) [µM] | GI50 (MDA-MB-435) [µM] | GI50 (PC-3) [µM] | GI50 (SR [6]) [µM] | GI50 (U-251) [µM] | also measured |
| --- | --- | --- | --- | --- | --- | --- | --- | --- | --- | --- | --- | --- | --- | --- | --- | --- | --- | --- | --- | --- | --- |
| Clc1nc(-c2ccncc2)nc2sc3c(c12)CCCCCC3 | 0.47 | 23.8 | 0.46 | 2.69 | -12.3 | -4.99 | 21.4 | – | – | – | – | – | – | – | – | – | – | – | – | – | – |
| c1ccc(N2CCN(c3nc(-c4ccncc4)nc4sc5c(c34)CCCCCC5)CC2)cc1 | 4.95 | – | 1.77 | -3.45 | -14 | 8.66 | 5.99 | – | – | – | – | – | – | – | – | – | – | – | – | – | inhibition of growth at 10 µM (HOP-92): 33.3%; inhibition of growth at 10 µM (RXF 393): 0.87% |
| c1cc(-c2nc(N3CCOCC3)c3c4c(sc3n2)CCCCCC4)ccn1 | 19.6 | 2.07 | 32.9 | 23.2 | -8.59 | 15.8 | 24.1 | – | – | – | – | – | – | – | – | – | – | – | – | – | – |
| c1ccc(-c2nc(N3CCOCC3)c3c4c(sc3n2)CCCCCC4)nc1 | – | – | – | – | – | – | – | 4.9 | 3.8 | 5.01 | 4.47 | 8.91 | 0.832 | 3.72 | 9.33 | 4.37 | 4.79 | 2.69 | – | – | GI50 (Malme-3M): 3.31 µM; GI50 (SF-295): 3.39 µM; GI50 (SNB-19): 8.32 µM |
| c1ccc(N2CCN(c3nc(-c4ccccn4)nc4sc5c(c34)CCCCCC5)CC2)cc1 | 55 | 31 | 10.7 | 80.5 | 13.7 | 45.9 | – | – | – | – | – | – | – | – | – | – | – | – | – | – | inhibition of growth at 10 µM (HOP-92): 26.8%; inhibition of growth at 10 µM (RXF 393): 32.2% |
| CN1CCN(c2nc(-c3ccccn3)nc3sc4c(c23)CCCCCC4)CC1 | 8.11 | 5.41 | 10 | 14.1 | 4.02 | 20 | – | – | – | – | – | – | – | – | – | – | – | – | – | – | – |
| CN1CCN(c2nc(-c3ccncc3)nc3sc4c(c23)CCCCCC4)CC1 | – | – | – | – | – | – | – | 12.6 | 3.8 | 5.62 | 13.5 | 12 | 8.13 | 5.13 | 12 | 6.31 | 11.7 | 4.68 | 2.82 | 9.33 | – |
| COc1ccc(N2CCN(c3nc(-c4ccccn4)nc4sc5c(c34)CCCCCC5)CC2)cc1 | – | – | – | – | – | – | – | 8.51 | 3.24 | 6.03 | 6.31 | 5.13 | 4.79 | 3.24 | > 100 | 6.92 | 5.5 | 3.31 | 3.16 | 4.27 | – |
| Clc1nc(-c2ccccn2)nc2sc3c(c12)CCCCCC3 | 8.45 | 27.6 | 1.61 | 15.5 | 36.6 | 165 | 33.7 | – | – | – | – | – | – | – | – | – | – | – | – | – | – |
| NNc1nc(-c2ccccn2)nc2sc3c(c12)CCCCCC3 | – | – | – | – | – | – | – | 10.5 | 3.63 | 6.31 | 5.01 | 4.57 | 0.457 | 3.55 | 30.9 | 9.77 | 5.13 | 3.98 | 3.98 | 4.47 | – |
| O=c1[nH]c(-c2ccccn2)nc2sc3c(c12)CCCCCC3 | – | – | – | – | – | – | – | 5.89 | 2.4 | 6.31 | 5.5 | 4.9 | 0.955 | 1.38 | > 100 | 5.62 | > 100 | 4.07 | 0.871 | 2.14 | – |
| NNc1nc(-c2ccncc2)nc2sc3c(c12)CCCCCC3 | -0.57 | 25.9 | 18.1 | 4.13 | -16 | 7.27 | 15.7 | – | – | – | – | – | – | – | – | – | – | – | – | – | – |
| O=c1[nH]c(-c2ccncc2)nc2sc3c(c12)CCCCCC3 | – | – | – | – | – | – | – | – | > 100 | > 100 | – | > 100 | – | – | – | > 100 | > 100 | > 100 | > 100 | > 100 | GI50 (Malme-3M): > 100 µM |
| COc1ccc(N2CCN(c3nc(-c4ccncc4)nc4sc5c(c34)CCCCCC5)CC2)cc1 | 22.4 | – | 11.1 | 23.3 | -11.5 | 28.8 | – | – | – | – | – | – | – | – | – | – | – | – | – | – | inhibition of growth at 10 µM (RXF 393): 17.2% |
